Molecules are shown by their SMILES.

One series deals with Motilin receptor (Homo sapiens, UniProt O43193). Nature of the series: Agonist activity at human recombinant motilin receptor expressed in HEK293 cells by FLIPR assay. Type of series: functional, cell-based. Summed up: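 HEK293 cells stably expressing human motilin receptor, seeded on poly-lysine plates 24 h before assay. Loaded with Fluo-4-AM (final) and 1 mM probenecid (final) in HEPES-buffered saline with 0.1% BSA for 1 h at 25 °C, washed, rested 20 min at 25 °C. Fluorescence change followed for 2 min after compound addition. Peak change over baseline was fitted with a 4-parameter logistic to give pEC50. Mean of at least three independent experiments (n = 2 for some).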
Sequence of Motilin receptor (O43193 whole entry): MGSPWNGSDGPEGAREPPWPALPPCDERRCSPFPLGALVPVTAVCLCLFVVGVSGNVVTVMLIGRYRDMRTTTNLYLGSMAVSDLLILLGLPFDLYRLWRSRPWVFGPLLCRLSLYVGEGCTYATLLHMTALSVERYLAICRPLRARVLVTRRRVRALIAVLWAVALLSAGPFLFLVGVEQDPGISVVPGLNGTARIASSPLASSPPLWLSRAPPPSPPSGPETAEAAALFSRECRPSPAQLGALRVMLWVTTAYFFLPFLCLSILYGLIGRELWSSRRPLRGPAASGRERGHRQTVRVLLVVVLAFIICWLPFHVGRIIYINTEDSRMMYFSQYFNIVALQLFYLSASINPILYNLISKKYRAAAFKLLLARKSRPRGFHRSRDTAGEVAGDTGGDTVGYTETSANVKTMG
Usually EC50 stands for the midpoint of the concentration-response curve. In the case of `COc1cccc(CCN(Cc2ccccc2-c2ccc(CN3CCNCC3)cc2)C(=O)COc2ccccc2)c1`, the 50% effective concentration (EC50) was 0.251 µM. Take `C[C@@H]1CN(Cc2ccc(-c3cccnc3C(=O)N3CCC(Nc4ccc(C(N)=O)cc4)CC3)cc2)C[C@H](C)N1`: the EC50 was 2.51 µM. As for `COc1ccc(NC2CCN(C(=O)c3ncccc3-c3ccc(CN4C[C@@H](C)N[C@@H](C)C4)cc3)CC2)cc1`, the EC50 is 1 µM.

Turning to `C[C@@H]1CN(Cc2ccc(-c3cccnc3C(=O)N3CCC(Nc4cccc(F)c4)CC3)cc2)C[C@H](C)N1`, the EC50 is 0.00631 µM. On the same count and under the same terms, to `Cc1ccc(S(=O)(=O)NCC(=O)N(C)Cc2ccccc2-c2ccc(CN3C[C@@H](C)N[C@@H](C)C3)cc2)cc1` belongs 0.02 µM.

With `C[C@@H]1CN(Cc2ccc(-c3cccnc3C(=O)N3CCC(Nc4cccc(F)c4)CC3)cc2F)C[C@H](C)N1`, the EC50 was 0.01 µM. For `COc1cc(-c2cccnc2C(=O)N2CCC(Nc3ccc(F)cc3)CC2)ccc1CN1C[C@@H](C)N[C@@H](C)C1`, the EC50 was 0.00501 µM. On to `COCCCN(Cc1ccccc1-c1ccc(CN2CCNCC2)cc1)C(=O)COc1ccccc1`, for which the EC50 is 0.398 µM. Still for that read-out and setting: next, `C[C@@H]1CN(Cc2ccc(-c3ccccc3CN(C)C(=O)CSc3ccccc3)cc2)C[C@H](C)N1`: 0.00316 µM; `C[C@@H]1CN(Cc2ccc(-c3cccnc3C(=O)N3CCC(Nc4ccc(F)c(F)c4)CC3)cc2)C[C@H](C)N1`: 0.002 µM; `C[C@@H]1CN(Cc2ccc(-c3ccccc3CN(C)C(=O)Cc3ccc(F)cc3)cc2)C[C@H](C)N1`: 0.0501 µM. Turning to `C[C@@H]1CN(Cc2ccc(-c3cccnc3C(=O)N3CCC(Nc4ccc(C#N)cc4)CC3)cc2)C[C@H](C)N1`, the EC50 was 0.631 µM. As for `C[C@@H]1CN(Cc2ccc(-c3cccnc3C(=O)N3CCC(Nc4cccc(C#N)c4)CC3)cc2)C[C@H](C)N1`, the EC50 is 0.02 µM. For the compound `C[C@@H]1CN(Cc2ccc(-c3ccccc3C(=O)N3CCC(NC(=O)c4ccc(F)cc4)CC3)cc2)C[C@H](C)N1`, the EC50 was more than 10 µM.

On to `C[C@@H]1CN(Cc2ccc(-c3ccccc3C(=O)N3CCC(Nc4ccc(F)cc4)CC3)nc2)C[C@H](C)N1`, for which the EC50 was more than 10 µM. Same read-out and setting: to `C[C@@H]1CN(Cc2cnc(-c3ccccc3C(=O)N3CCC(Nc4ccc(F)cc4)CC3)s2)C[C@H](C)N1` belongs 0.398 µM. As to `C[C@@H]1CN(Cc2ccc(-c3cccnc3C(=O)N3CCC(Nc4ccccc4C#N)CC3)cc2)C[C@H](C)N1`, the EC50 is 0.794 µM.

Consider `CC(C)CCC(=O)N(C)Cc1ccccc1-c1ccc(CN2C[C@@H](C)N[C@@H](C)C2)cc1`, for which the 50% effective concentration (EC50) was 0.251 µM. On to `C[C@@H]1CN(Cc2ccc(-c3ccccc3C(=O)N3CCC(Oc4ccc(F)cc4)CC3)cc2)C[C@H](C)N1`, for which the EC50 was 0.0631 µM.

Turning to `C[C@@H]1CN(Cc2ccc(-c3cccnc3C(=O)N3CCC(Nc4ccc(F)cc4)CC3)cc2F)C[C@H](C)N1`, the EC50 was 0.00398 µM.

`C[C@@H]1CN(Cc2ccc(N3CCCC3C(=O)N3CCC(Nc4cccc(F)c4)CC3)cc2)C[C@H](C)N1` (stereo not given in full): the EC50 is 2.51 µM. Consider `C[C@@H]1CN(Cc2ccc(-c3cccnc3C(=O)N3CCC(Nc4ccccc4F)CC3)cc2)C[C@H](C)N1`, for which the EC50 was 0.0501 µM.

For `C[C@@H]1CN(Cc2ccc(-c3ccccc3C(=O)N3CCC(Nc4ccc(F)cc4)CC3)cc2)C[C@H](C)N1`, the EC50 was 0.00251 µM.

In another series the test system is Liver microsomes. Nature of the series: Intrinsic clearance in human liver microsome. Type of series: ADME. On the technique in general: Microsomes from liver hold many membrane-bound enzymes, among them those of drug oxidation.
Compound `C[C@@H]1CN(Cc2ccc(-c3cccnc3C(=O)N3CCC(Nc4cccc(F)c4)CC3)cc2)C[C@H](C)N1` showed a CL of 4.4 mL/min/g. `C[C@@H]1CN(Cc2ccc(-c3cccnc3C(=O)N3CCC(Nc4cccc(F)c4)CC3)cc2F)C[C@H](C)N1` returned a CL of 9.4 mL/min/g. In turn, `COc1cc(-c2cccnc2C(=O)N2CCC(Nc3ccc(F)cc3)CC2)ccc1CN1C[C@@H](C)N[C@@H](C)C1` returned a CL of 5.3 mL/min/g. The compound `C[C@@H]1CN(Cc2ccc(-c3cccnc3C(=O)N3CCC(Nc4ccc(F)c(F)c4)CC3)cc2)C[C@H](C)N1` yielded a CL of 7 mL/min/g. Compound `C[C@@H]1CN(Cc2ccc(-c3cccnc3C(=O)N3CCC(Nc4cccc(C#N)c4)CC3)cc2)C[C@H](C)N1` gave a CL of 3.5 mL/min/g. The compound `C[C@@H]1CN(Cc2ccc(-c3cccnc3C(=O)N3CCC(Nc4ccc(F)cc4)CC3)cc2F)C[C@H](C)N1` displayed a CL of 5.5 mL/min/g.

A further series has as its system Liver microsomes. Description: Intrinsic clearance in rat liver microsome. It counts as ADME.
The compound `C[C@@H]1CN(Cc2ccc(-c3cccnc3C(=O)N3CCC(Nc4cccc(F)c4)CC3)cc2)C[C@H](C)N1` returned a CL of 6.5 mL/min/g. The same measure, in the same setting: next, `C[C@@H]1CN(Cc2ccc(-c3cccnc3C(=O)N3CCC(Nc4cccc(F)c4)CC3)cc2F)C[C@H](C)N1`: 12 mL/min/g; `COc1cc(-c2cccnc2C(=O)N2CCC(Nc3ccc(F)cc3)CC2)ccc1CN1C[C@@H](C)N[C@@H](C)C1`: 5.9 mL/min/g; `C[C@@H]1CN(Cc2ccc(-c3cccnc3C(=O)N3CCC(Nc4ccc(F)c(F)c4)CC3)cc2)C[C@H](C)N1`: 5.9 mL/min/g. Turning to `C[C@@H]1CN(Cc2ccc(-c3cccnc3C(=O)N3CCC(Nc4cccc(C#N)c4)CC3)cc2)C[C@H](C)N1`, the CL was determined as 4.6 mL/min/g. `C[C@@H]1CN(Cc2ccc(-c3cccnc3C(=O)N3CCC(Nc4ccc(F)cc4)CC3)cc2F)C[C@H](C)N1` showed a CL of 6.5 mL/min/g.
